Shown are actives, neighbours in structure and some others; about 2.9% of the full set was active somewhere.
DENV2 CPE = protects cells from dengue virus 2 cytopathic effect; CPE inhibition, % at 9.99 µM; DENV2-infected cells, cytopathic effect rescue, plate reader; 350,000 tested, 1.7% active; AID 651640; in the data active = CPE inhibition above about 20%, passing the limit was not always enough; inconclusive = no clear call, values can overlap the other calls; tested in BHK-21 cells;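 also: 0% = median of neutral control wells and 100% = median of positive control wells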
ERAP1 HTS inh = inhibitors of human ERAP1 aminopeptidase | Q9NZ08 | recombinant ERAP1, Leu-AMC fluorescence, 60 min | inhibition, % at 10.7 µM | 340,000 tested, 0.15% active | AID 652197;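 active = mean replicate inhibition of at least 30%, or all replicates individually reaching that 30% level; inactive = mean below 30% and not every replicate reaching it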;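 also: 0% = neutral control wells and 100% = L-leucinethiol positive control wells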
S100A4 inh HTS = S100A4-myosin IIA interaction inhibition; P26447; inhibition, % at 10.7 µM; S100A4/TAMRA-MyoIIA peptide fluorescence polarization; 360,000 tested, 0.14% active; AID 652163;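 active = mean inhibition of at least 70% across replicates, with every replicate also reaching that level; inconclusive = mean inhibition reaches 70% but some replicates fall short; inactive = mean inhibition below 70%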
Target sequence (P26447 whole entry, looked up): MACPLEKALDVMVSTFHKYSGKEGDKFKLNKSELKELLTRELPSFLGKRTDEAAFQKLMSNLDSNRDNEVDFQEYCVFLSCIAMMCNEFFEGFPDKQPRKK
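Compound dosing: one dose per compound; test system: human S100A4 monomer with TAMRA-labelled myosin IIA peptide; probe or stimulus: TAMRA-labelled myosin IIA heavy-chain peptide probe, 5 nM; medium: HEPES buffer with Ca2+, pH 7.2; schedule: 5 min incubation before reading; benchmarks: neutral control DMSO, positive control TFP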
CAL PDZ FP-1 = blocks peptide binding to human CAL PDZ domain. purified CAL PDZ, TMR-peptide fluorescence polarization, 1 h. Q9HD26. AID 504414. 330,000 tested, 0.02% active. inhibition, % at 20 µM;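 active = highest replicate inhibition of at least 40%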;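 also: plate controls were DMSO neutral control wells for no effect and unlabeled competitor peptide control wells for full effect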
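material = purified tagged CAL PDZ domain construct (CerCALP) | compound dosing = 20 µM, one dose | times = 1 h at RT | measured by = fluorescence polarization from S- and P-plane intensities, G-factor corrected | read-out = inhibition from polarization loss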
SIRT5 block = inhibitors of human sirtuin-5 desuccinylase; inhibition, % at 15 µM; Purified SirT5, succinyl-peptide AMC, trypsin-coupled fluorescence; 330,000 tested, 1.1% active; Q9NXA8; in the data active = inhibition above about 15%; inconclusive = no clear call, values can overlap the other calls
Target sequence (Q9NXA8 whole entry, looked up): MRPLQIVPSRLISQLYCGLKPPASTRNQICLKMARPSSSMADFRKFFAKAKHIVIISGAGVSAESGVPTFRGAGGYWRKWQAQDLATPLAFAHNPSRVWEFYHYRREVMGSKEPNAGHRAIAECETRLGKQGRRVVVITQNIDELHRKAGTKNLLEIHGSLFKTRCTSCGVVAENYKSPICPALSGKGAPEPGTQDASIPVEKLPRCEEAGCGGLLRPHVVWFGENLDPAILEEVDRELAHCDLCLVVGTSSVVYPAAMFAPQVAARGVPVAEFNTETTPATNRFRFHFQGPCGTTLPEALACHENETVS
CAL PDZ FP-2 = blocks peptide binding to the human CAL PDZ domain | inhibition, % at 24.9 µM | 300,000 tested, 0.92% active | purified CAL PDZ, TMR-peptide fluorescence polarization, 1 h;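 active = mean inhibition of at least 30% with at least half of replicates also reaching 30%; inconclusive = no clear call, values can overlap the other calls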;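 also: 0% = DMSO neutral control and 100% = excess unlabeled competitor peptide PRC23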
Active calls of the source: *; ? = inconclusive; . = no result shown; ! = a repeat was not active.

SMILES	DENV2 CPE	ERAP1 HTS inh	S100A4 inh HTS	CAL PDZ FP-1	SIRT5 block	CAL PDZ FP-2
COc1ccc(C2CC(C)(c3ccc(OC)cc3)Nc3ccccc3N2)cc1 (stereo unspecified)	-7	1	3	-1	-4	-3
COc1ccc(C2C(C(=O)c3ccco3)=C(O)C(=O)N2CC2CCCO2)cc1OC (stereo unspecified)	8	6	-2	0	1	52*
O=C(Cc1cccnc1)N[C@@H]1CC[C@H](CCn2cc(-c3ccccc3F)nn2)O[C@@H]1CO	45*	1	-4	.	-1	.
COc1ccc2[nH]c3c(c2c1)CCN1C(=O)N([C@@H](C)C(=O)NC2CCCCC2C)C(=O)[C@]31C (stereo partly specified)	48*	.	-9	0	.	0
CCNC(=O)N(C)C[C@H]1N[C@@](CC)(C(=O)OC)[C@H]2C(=O)N(Cc3ccccc3)C(=O)[C@@H]12	29*	-5	-1	1	-3	-6
COc1ccc(NC(=O)Nc2ccc3c(c2)C(=O)N([C@H](C)CO)C[C@H](C)[C@H](CN(C)S(=O)(=O)c2ccccc2)OCCCC[C@@H](C)O3)cc1	-1	1	-6	.	7	.
O=C(Nc1ccccc1)N1CCCCN2[C@H](CO)[C@H](c3ccc(Br)cc3)[C@@H]2C1	28*	-3	-3	.	-11	.
CCCNC(=O)N[C@H]1CC[C@@H](CCn2cc(C3CCCCC3)nn2)O[C@@H]1CO	-5	1	-28	.	2	.
C[C@@H]1CN([C@H](C)CO)C(=O)c2cc(NC(=O)c3ccncc3)ccc2O[C@@H]1CN(C)Cc1ccc2c(c1)OCO2	0	-4	-5	.	2	.
N#CC1=C(N)C(C#N)(C#N)C(c2ccncc2)C2CN(C(=O)OCc3ccccc3)CC=C12 (stereo unspecified)	.	.	.	-1	.	-3
CC(C)(C)[C@H]1C=C(C(=O)N2CCOCC2)O[C@@H](OCc2ccc(CO)cc2)C1	36*!	-3	-2	-1	-1	-1
O=C(Nc1cccc(F)c1)N1CC(=O)N2[C@H](C1)[C@@H](c1ccc(C#CCC3CCCC3)cc1)[C@@H]2CO	-2	2	5	.	-2	.
O=C(C[C@H]1C[C@H]2c3cc(NC(=O)c4cccnc4)ccc3O[C@H]2[C@H](CO)O1)NCC1CC1	.	1	-4	.	-4	.
O=C(c1ccc(F)cc1)N1CCCCN2[C@@H](CO)[C@H](c3ccc(C#CC4(O)CCCC4)cc3)[C@@H]2C1	5	0	0	.	-6	.
CS(=O)(=O)Nc1ccc2c(c1)[C@H]1C[C@@H](CC(=O)NCC3CC3)O[C@H](CO)[C@H]1O2	2	2	?	.	0	.
Cc1ccc(S(=O)(=O)CCc2nnc(NC(=O)CCl)s2)cc1C	-3	-2	0	-1	3	46*
O=C(O)c1cccc(NC2=C(Cl)C(=O)c3ccccc3C2=O)c1	10	5	1	0	112*	2
Cc1ccc(-c2ccc3c(c2)O[C@H](CN(C)Cc2ccncc2)[C@@H](C)CN([C@H](C)CO)S3(=O)=O)cc1	4	-4	-3	.	4	.
O=C(COC(=O)CN1C(=O)C2CCCCC2C1=O)Nc1ccc(S(=O)(=O)N2CCOCC2)cc1 (stereo unspecified)	-1	4	-4	1	-4	-3
Cc1ccc(S(=O)(=O)N(C)C[C@H]2Oc3ccc(NC(=O)Nc4ccc(C(F)(F)F)cc4)cc3C(=O)N([C@H](C)CO)C[C@@H]2C)cc1	37*	-5	2	.	-3	.
CC(C)c1ccc(NC(=O)Nc2nc(C(N)CCc3ccccc3)cs2)cc1 (stereo unspecified)	37*	10	-1	.	-10	.
CN1CCC(C2(O)c3ccccc3CSc3sccc32)CC1 (stereo unspecified)	.	.	.	.	.	110*
O=C(Nc1ccccc1)N1CCc2c([nH]c3ccccc23)C1C(F)(F)F (stereo unspecified)	1	-3	-3	0	0	.
CNC(=O)c1cc2cc(OC)ccc2n1CCN(C)C	.	.	.	.	.	47*

Assay outcomes as filed in PubChem.
